We go through two molecules from ChEMBL document CHEMBL4011632, “Design, Synthesis, and Evaluation of Thiazolidine-2,4-dione Derivatives as a Novel Class of Glutaminase Inhibitors” (J Med Chem, 2017).

The test system of data set [1] is ASPC1. Put plainly: Anticlonogenic activity against human Aspc-1 cells at 2 uM after 21 days by crystal violet staining based assay relative to control. Conditions: ASPC1, 504 h. The class given is functional. The gist of the method:
(§1)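 Anchorage-dependent colony formation: AsPC-1 cells seeded at 1000 cells/well in six-well plates and treated with compound. Colony formation is expressed as percent of vehicle treatment. Mean ± SD from at least three independent experiments, each in duplicate.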

In data set [2] the target is T1, Glutaminase liver isoform, mitochondrial (Homo sapiens, UniProt Q9UI32).
T1 sequence (Q9UI32 whole entry): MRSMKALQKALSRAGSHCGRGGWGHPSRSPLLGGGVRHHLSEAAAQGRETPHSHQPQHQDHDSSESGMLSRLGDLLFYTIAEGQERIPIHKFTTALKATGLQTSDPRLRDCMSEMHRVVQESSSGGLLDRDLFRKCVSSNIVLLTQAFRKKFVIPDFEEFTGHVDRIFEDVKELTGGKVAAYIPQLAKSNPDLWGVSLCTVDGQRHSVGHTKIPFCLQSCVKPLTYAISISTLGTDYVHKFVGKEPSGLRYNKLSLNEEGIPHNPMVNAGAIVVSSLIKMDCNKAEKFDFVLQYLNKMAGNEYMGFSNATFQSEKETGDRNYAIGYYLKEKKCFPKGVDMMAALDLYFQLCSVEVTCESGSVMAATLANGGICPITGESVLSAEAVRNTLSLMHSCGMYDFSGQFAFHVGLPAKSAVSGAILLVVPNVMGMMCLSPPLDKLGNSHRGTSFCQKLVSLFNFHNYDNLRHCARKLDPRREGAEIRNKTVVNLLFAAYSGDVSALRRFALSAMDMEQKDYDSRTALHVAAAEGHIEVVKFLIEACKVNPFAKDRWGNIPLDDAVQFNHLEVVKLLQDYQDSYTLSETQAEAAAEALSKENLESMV
Put plainly: Inhibition of recombinant human His-tagged GAB (P56 to V602 residues) expressed in Escherichia coli C41(DE3)pLysS using glutamine as substrate preincubated for 10 mins followed by substrate addition measured after 60 mins by glutamate dehydrogenase coupled enzyme assay.

The target of data set [3] is T2, Glutaminase kidney isoform, mitochondrial (Homo sapiens, UniProt O94925).
T2 sequence (O94925 whole entry): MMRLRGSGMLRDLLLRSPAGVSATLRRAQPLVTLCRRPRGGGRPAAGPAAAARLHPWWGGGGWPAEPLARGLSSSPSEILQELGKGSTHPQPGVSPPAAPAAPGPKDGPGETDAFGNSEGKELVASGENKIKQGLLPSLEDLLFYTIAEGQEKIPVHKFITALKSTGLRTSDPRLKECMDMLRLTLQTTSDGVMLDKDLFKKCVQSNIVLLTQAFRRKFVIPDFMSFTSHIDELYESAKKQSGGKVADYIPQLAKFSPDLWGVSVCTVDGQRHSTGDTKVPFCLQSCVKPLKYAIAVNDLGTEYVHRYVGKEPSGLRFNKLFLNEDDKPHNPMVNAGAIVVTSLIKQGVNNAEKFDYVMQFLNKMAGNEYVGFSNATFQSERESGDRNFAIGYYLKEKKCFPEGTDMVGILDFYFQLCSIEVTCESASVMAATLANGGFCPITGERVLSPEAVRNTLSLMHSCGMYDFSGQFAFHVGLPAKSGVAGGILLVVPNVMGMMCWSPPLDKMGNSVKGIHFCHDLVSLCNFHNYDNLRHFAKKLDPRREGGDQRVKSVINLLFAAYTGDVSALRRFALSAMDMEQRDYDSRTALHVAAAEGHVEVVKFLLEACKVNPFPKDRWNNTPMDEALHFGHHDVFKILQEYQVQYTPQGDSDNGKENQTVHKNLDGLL
Put plainly: Inhibition of recombinant human His-tagged KGA (L123 to L669 residues) expressed in Escherichia coli BL21(DE3)pLysS using glutamine substrate preincubated for 10 mins followed by substrate addition measured after 60 mins by glutamate dehydrogenase coupled enzyme assay.

In data set [4] the target is T2, Glutaminase kidney isoform, mitochondrial. Put plainly: Inhibition of recombinant human MCF7 cells derived His-tagged GAC (L123 to S598 residues) expressed in Escherichia coli C41(DE3)pLysS using glutamine as substrate preincubated for 10 mins followed by substrate addition measured after 60 mins by glutamate dehydrogenase coupled enzyme assay. A digest of the protocol:
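Human GAC cloned from MCF7 cDNA into pET28a(+) as a His-tagged construct. Expressed in E. coli C41(DE3)pLysS in Terrific Broth with kanamycin, induced with 1 mM IPTG for 6 h at 25 °C. Purified on Ni2+ resin with 500 mM imidazole elution and exchanged into 50 mM NaH2PO4, 50 mM Tris-HCl pH 8.0, 2 mM DTT, 50% glycerol. Activity measured by two-step glutaminase assay.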

For data set [5], the species on record is Homo sapiens. Put plainly: Selectivity index, ratio of IC50 for recombinant human His-tagged GAB (P56-V602 residues) expressed in Escherichia coli C41(DE3)pLysS to IC50 for recombinant human His-tagged KGA (L123 to L669 residues) expressed in Escherichia coli BL21(DE3)pLysS.
Data set [6] concerns ASPC1. Put plainly: Anticlonogenic activity against human Aspc-1 cells at 10 uM after 21 days by crystal violet staining based assay relative to control. The class given is functional. The note with it: ASPC1, 504 h. The gist of the method: as §1
Data set [7] deals with ASPC1. Put plainly: Growth inhibition of human Aspc-1 cells after 72 hrs by MTS assay. Format: functional, cell-based. The note with it: ASPC1, 72 h. The gist of the method:
(§2)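 Growth inhibition by MTS viability read-out. Cells seeded in 96-well plates at 4000/well (AsPC-1) or 8500/well (MDA-MB-231). Mean ± SD from at least three independent experiments, each in duplicate.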
In general terms: Formazan colour is commonly taken as a measure of viable cells.

A further data set deals with MDA-MB-231. Put plainly: Growth inhibition of human MDA-MB-231 cells after 72 hrs by MTS assay. Conditions: MDA-MB-231, 72 h. The class given is functional, cell-based. The gist of the method: as §2
Data set [8] has as its target T3, Glutaminase liver isoform, mitochondrial (Homo sapiens) (UniProt Q9UI32).
T3 sequence (whole entry): T1 sequence (Q9UI32 whole entry)
Put plainly: Inhibition of human GLS2 in GLS1 deficient human Aspc-1 cells assessed as decrease in cellular glutamate production after 4 hrs by amplex red glutamic acid assay. The gist of the method:
(§3)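 GLS-knockout AsPC-1 cells made with GLS-KO ZFN mRNA, single-cell cloned, and grown in glutamine-free RPMI 1640 with 10% FBS. Cells seeded at 30 000/well and grown 24 h at 37 °C. Treated 4 h with 1% DMSO vehicle or 3.13−100 μM inhibitor, washed with PBS, and lysed in NP-40 buffer (4 °C, 20 min). Lysate glutamate measured by Amplex Red. Three independent experiments in duplicate.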

Data set [9] concerns the target T3, Glutaminase liver isoform, mitochondrial (Homo sapiens). Put plainly: Inhibition of human GLS2 in GLS1 deficient human Aspc-1 cells assessed as decrease in cellular glutamate production at 3.13 to 100 uM after 4 hrs by amplex red glutamic acid assay. The gist of the method:
as §3

The nature of data set [10]: Inhibition of recombinant human His-tagged KGA S384A mutant expressed in Escherichia coli BL21(DE3)pLysS using glutamine substrate preincubated for 10 mins followed by substrate addition measured after 60 mins.
Data set [11] in a line: Inhibition of recombinant human His-tagged KGA R387A mutant expressed in Escherichia coli BL21(DE3)pLysS using glutamine substrate preincubated for 10 mins followed by substrate addition measured after 60 mins.
The nature of data set [12]: Inhibition of recombinant human His-tagged KGA R387L mutant expressed in Escherichia coli BL21(DE3)pLysS using glutamine substrate preincubated for 10 mins followed by substrate addition measured after 60 mins.
Data set [13] can be described thus: Inhibition of recombinant human His-tagged KGA K507A mutant expressed in Escherichia coli BL21(DE3)pLysS using glutamine substrate preincubated for 10 mins followed by substrate addition measured after 60 mins.
The species entered for data set [14] is Homo sapiens. Put plainly: Selectivity ratio of IC50 for recombinant human His-tagged KGA S384A mutant expressed in Escherichia coli BL21(DE3)pLysS to IC50 for human His-tagged KGA (L123 to L669 residues) expressed in Escherichia coli BL21(DE3)pLysS.
For data set [15], the species on record is Homo sapiens. Put plainly: Selectivity ratio of IC50 for recombinant human His-tagged KGA R387A mutant expressed in Escherichia coli BL21(DE3)pLysS to IC50 for human His-tagged KGA (L123 to L669 residues) expressed in Escherichia coli BL21(DE3)pLysS.
The species entered for data set [16] is Homo sapiens. Put plainly: Selectivity ratio of IC50 for recombinant human His-tagged KGA R387L mutant expressed in Escherichia coli BL21(DE3)pLysS to IC50 for human His-tagged KGA (L123 to L669 residues) expressed in Escherichia coli BL21(DE3)pLysS.
The species entered for data set [17] is Homo sapiens. Put plainly: Selectivity ratio of IC50 for recombinant human His-tagged KGA K507A mutant expressed in Escherichia coli BL21(DE3)pLysS to IC50 for human His-tagged KGA (L123 to L669 residues) expressed in Escherichia coli BL21(DE3)pLysS.
Data set [18] concerns the target Glutaminase 1/2 (Homo sapiens) (UniProt O94925+Q9UI32). The note with it: 3.13 to 100 uM.
Compound in data set [19]: Cc1cc(/C=C2\SC(=O)NC2=O)c(C)n1-c1ccc(-c2ccc(/C=C3\SC(=O)NC3=O)cc2)cc1
Put plainly: Mixed-type inhibition of recombinant human KGA (L123 to L669 residues) expressed in Escherichia coli BL21(DE3)pLysS assessed as Vmax for substrate at 0.05 uM using glutamine substrate preincubated for 10 mins followed by substrate addition measured after 60 mins by Linerweaver-Burk plot analysis (reference value: 26.2 +/- 0.2 nmol/min/ug). A digest of the protocol: (§4)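 Kinetic analysis on human KGA: glutamine saturation profiles recorded at 0−0.4 μM inhibitor. Km and Vmax derived at each inhibitor concentration to assign the inhibition mode.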

Compound in data set [20]: Cc1cc(/C=C2\SC(=O)NC2=O)c(C)n1-c1ccc(-c2ccc(/C=C3\SC(=O)NC3=O)cc2)cc1
Put plainly: Mixed-type inhibition of recombinant human KGA (L123 to L669 residues) expressed in Escherichia coli BL21(DE3)pLysS assessed as Vmax for substrate at 0.1 uM using glutamine substrate preincubated for 10 mins followed by substrate addition measured after 60 mins by Linerweaver-Burk plot analysis (reference value: 26.2 +/- 0.2 nmol/min/ug). The gist of the method: as §4

Compound in data set [21]: Cc1cc(/C=C2\SC(=O)NC2=O)c(C)n1-c1ccc(-c2ccc(/C=C3\SC(=O)NC3=O)cc2)cc1
Put plainly: Mixed-type inhibition of recombinant human KGA (L123 to L669 residues) expressed in Escherichia coli BL21(DE3)pLysS assessed as Vmax for substrate at 0.2 uM using glutamine substrate preincubated for 10 mins followed by substrate addition measured after 60 mins by Linerweaver-Burk plot analysis (reference value: 26.2 +/- 0.2 nmol/min/ug). A digest of the protocol:
as §4

Compound in data set [22]: Cc1cc(/C=C2\SC(=O)NC2=O)c(C)n1-c1ccc(-c2ccc(/C=C3\SC(=O)NC3=O)cc2)cc1
Put plainly: Mixed-type inhibition of recombinant human KGA (L123 to L669 residues) expressed in Escherichia coli BL21(DE3)pLysS assessed as Vmax for substrate at 0.4 uM using glutamine substrate preincubated for 10 mins followed by substrate addition measured after 60 mins by Linerweaver-Burk plot analysis (reference value: 26.2 +/- 0.2 nmol/min/ug). The gist of the method: as §4

Compound in data set [23]: Cc1cc(/C=C2\SC(=O)NC2=O)c(C)n1-c1ccc(-c2ccc(/C=C3\SC(=O)NC3=O)cc2)cc1
Put plainly: Mixed-type inhibition of recombinant human KGA (L123 to L669 residues) expressed in Escherichia coli BL21(DE3)pLysS assessed as Km for substrate at 0.05 uM using glutamine substrate preincubated for 10 mins followed by substrate addition measured after 60 mins by Linerweaver-Burk plot analysis (reference value: 25.5 +/- 0.6 mM). The gist of the method: as §4

Compound in data set [24]: Cc1cc(/C=C2\SC(=O)NC2=O)c(C)n1-c1ccc(-c2ccc(/C=C3\SC(=O)NC3=O)cc2)cc1
Put plainly: Mixed-type inhibition of recombinant human KGA (L123 to L669 residues) expressed in Escherichia coli BL21(DE3)pLysS assessed as Km for substrate at 0.1 uM using glutamine substrate preincubated for 10 mins followed by substrate addition measured after 60 mins by Linerweaver-Burk plot analysis (reference value: 25.5 +/- 0.6 mM). A digest of the protocol:
as §4

Active and inactive are the calls of the source. No cut-off for these calls is given here.

As usually defined, the inhibition is the percentage by which the read-out fell short of the control. A word on the IC50: it is the point on the concentration scale where inhibition reaches its midpoint. For the molecule `O=C1NC(=O)/C(=C/c2ccc(-c3ccc(-n4c(-c5ccccc5)cc(/C=C5\SC(=O)NC5=O)c4-c4ccccc4)cc3)cc2)S1`, the inhibition at 2 µM with ASPC1 [1] came out at 79%. In addition, the IC50 in data set [2] worked out at 261 nM; in data set [3], 45 nM; in data set [4], 151 nM; in the data set on ASPC1 [7], 10000 nM; in the data set with MDA-MB-231, 13400 nM; in [10], 78 nM. The IC50 in data set [11] was 8880 nM; in data set [12], 603 nM; in data set [13] it was 187 nM. Besides, the Ratio IC50 came to 5.8 in the data set listed under Homo sapiens [5]; 1.7 in the data set filed under Homo sapiens [14]; 197 in the data set listed under Homo sapiens [15]; 13.4 in the data set listed under Homo sapiens [16]; 4.2 in the data set filed under Homo sapiens [17]. In the data set with ASPC1 [6], this molecule displayed an inhibition at 10 µM of 94%. Besides, in data set [8], the inhibition entry was “Dose-dependent effect”. The inhibition entry in [9] and in [18] was “Active” throughout.

B1: Glutaminase kidney isoform, mitochondrial (Homo sapiens), O94925 (protein)
chain: T2 sequence (O94925 whole entry)
In general, Km refers to the substrate concentration at which the rate is half of its maximum. Consider B1, for which the Vmax in data set [19] amounted to 26.3 nmol/min/µg; in data set [20] it was 26.2 nmol/min/µg; in data set [21], 22.9 nmol/min/µg; in data set [22], 15 nmol/min/µg. The Km in data set [23] was found to be 50.9 mM; in data set [24], 69.7 mM.
